From ChEMBL document CHEMBL2417461, “Spectroscopic, computational modeling and cytotoxicity of a series of meso-phenyl and meso-thienyl-BODIPYs” (Bioorg Med Chem, 2013)
Blank lines part the entries; values can stand above or below the molecule they belong to.

What was measured:
HEp-2 = test: Phototoxicity in human Hep2 cells incubated for 24 hrs followed by 1.5 J/cm'2 light irradiation for 20 mins measured after 24 hrs by Cell Titre Blue assay; format: functional, cell-based; conditions: HEp-2, light or radiation study
Method in brief: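 HEp2 cells given 3.125–200 μM compound for 24 h at 37 °C, then washed and refed. Irradiated on ice for 20 min with a 100 W halogen lamp through a 610 nm long-pass filter and a water IR filter, about 1.5 J/cm². After 24 h more, 20% Cell Titer Blue for 4 h, read at 570/615 nm. IC50 from dose–response curves.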

[1] = Dark toxicity in human Hep2 cells after 24 hrs by Cell Titre Blue assay; format: cell-based; conditions: HEp-2 cells
Method in brief: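 HEp2 cells seeded 15,000/well. Compound at 12.5–400 μM (vehicle DMSO/Cremophor EL) for 24 h at 37 °C in the dark, five replicates per concentration. Washed, then 20% Cell Titer Blue for 4 h. Fluorescence read at 570/615 nm as % viable cells, IC50 taken from dose–response curves.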

[2] = Induction of singlet oxygen generation assessed as decrease in DPBF absorbance at 5 uM followed by 71 W light irradiation for 1 hr by spectrophotometry; format: physicochemical
Method in brief: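 Compound at 5 μM with 50 μM DPBF in DMSO, 2 mL, irradiated 1 h with a 71 W source through a 500 nm long-pass filter. DPBF absorbance at 410 nm sampled every 15 min. Rate of absorbance decrease referenced to methylene blue at equal concentration.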

[3] = Ratio of IC50 for dark toxicity in human Hep2 cells to IC50 for phototoxicity in human Hep2 cells; format: cell-based; conditions: HEp-2 cells, read-out: Ratio IC50
[4] = Cellular uptake in human Hep2 cell mitochondria at 10 uM after 24 hrs by micro plate reader analysis; format: ADME; conditions: hep-2, 24 h
Method in brief: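 HEp2 cells (DMEM:AMEM 50:50, 10% FBS) seeded 15,000/well, grown overnight, then given 10 μM compound in medium with 5% FBS for 0–24 h. Washed with PBS, lysed in 0.25% Triton X-100. Compound fluorescence read at 355/520 nm against standard curve, cell number by CyQuant at 485/520 nm. Uptake given per cell.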

Activity [2]: Active | Drug uptake [4]: Active
SMILES: COc1cc(OC)cc(C2=C3C(C)=C(I)C(C)=[N+]3[B-](F)(F)n3c(C)c(I)c(C)c32)c1
IC50 (HEp-2): 4 µM | IC50 at 24 h [1]: > 400 µM | selectivity ratio [3]: > 100

SMILES: CC1=C(I)C(C)=[N+]2C1=C(c1ccc(-c3cccs3)s1)c1c(C)c(I)c(C)n1[B-]2(F)F
IC50 (HEp-2): > 200 µM | IC50 at 24 h [1]: > 400 µM | selectivity ratio [3]: > 2

Activity [2]: Active | Drug uptake [4]: Active
SMILES: CC1=C(I)C(C)=[N+]2C1=C(c1ccccc1)c1c(C)c(I)c(C)n1[B-]2(F)F
IC50 (HEp-2): 27 µM | IC50 at 24 h [1]: > 400 µM | selectivity ratio [3]: > 15

SMILES: CC1=CC(C)=[N+]2C1=C(c1cccs1)c1c(C)cc(C)n1[B-]2(F)F
IC50 (HEp-2): > 100 µM | IC50 at 24 h [1]: > 300 µM | selectivity ratio [3]: > 3

Activity [2]: Active | Drug uptake [4]: Active
SMILES: CC1=C(I)C(C)=[N+]2C1=C(c1ccc(-c3ccc(Br)s3)s1)c1c(C)c(I)c(C)n1[B-]2(F)F
IC50 (HEp-2): 3.5 µM | IC50 at 24 h [1]: 8 µM | selectivity ratio [3]: 2.3

SMILES: CC1=CC(C)=[N+]2C1=C(c1ccc(-c3cccs3)s1)c1c(C)cc(C)n1[B-]2(F)F
IC50 (HEp-2): > 100 µM | IC50 at 24 h [1]: > 400 µM | selectivity ratio [3]: > 4

SMILES: CC1=C(I)C(C)=[N+]2C1=C(c1c(F)c(F)c(F)c(F)c1F)c1c(C)c(I)c(C)n1[B-]2(F)F
IC50 (HEp-2): > 200 µM | IC50 at 24 h [1]: > 400 µM | selectivity ratio [3]: > 2

SMILES: COC(=O)c1ccc(C2=C3C(C)=C(I)C(C)=[N+]3[B-](F)(F)n3c(C)c(I)c(C)c32)cc1
IC50 (HEp-2): > 200 µM | IC50 at 24 h [1]: > 400 µM | selectivity ratio [3]: > 2

Drug uptake [4]: Active
SMILES: CC1=C(I)C(C)=[N+]2C1=C(c1ccc(Br)cc1)c1c(C)c(I)c(C)n1[B-]2(F)F
IC50 (HEp-2): 28 µM | IC50 at 24 h [1]: > 400 µM | selectivity ratio [3]: > 15

SMILES: COC(=O)c1ccc(C2=C3C(C)=CC(C)=[N+]3[B-](F)(F)n3c(C)cc(C)c32)cc1
IC50 (HEp-2): > 100 µM | IC50 at 24 h [1]: > 400 µM | selectivity ratio [3]: > 4

SMILES: CC1=C(I)C(C)=[N+]2C1=C(c1ccc(Br)s1)c1c(C)c(I)c(C)n1[B-]2(F)F
IC50 (HEp-2): > 200 µM | IC50 at 24 h [1]: > 400 µM | selectivity ratio [3]: > 2

SMILES: CC1=CC(C)=[N+]2C1=C(c1ccc(-c3ccc(Br)s3)s1)c1c(C)cc(C)n1[B-]2(F)F
IC50 (HEp-2): 82 µM | IC50 at 24 h [1]: > 300 µM | selectivity ratio [3]: > 3.5

Activity [2]: Active | Drug uptake [4]: Active
SMILES: COc1ccc(C2=C3C(C)=C(I)C(C)=[N+]3[B-](F)(F)n3c(C)c(I)c(C)c32)cc1OC
IC50 (HEp-2): 7.5 µM | IC50 at 24 h [1]: > 400 µM | selectivity ratio [3]: > 53

SMILES: CC1=C(I)C(C)=[N+]2C1=C(c1cc(C(C)(C)C)cc(C(C)(C)C)c1)c1c(C)c(I)c(C)n1[B-]2(F)F
IC50 (HEp-2): > 200 µM | IC50 at 24 h [1]: > 400 µM | selectivity ratio [3]: > 2

Activity [2]: Active | Drug uptake [4]: Active
SMILES: CC1=C(I)C(C)=[N+]2C1=C(c1cccs1)c1c(C)c(I)c(C)n1[B-]2(F)F
IC50 (HEp-2): 14 µM | IC50 at 24 h [1]: > 400 µM | selectivity ratio [3]: > 30
